How the values were obtained:
Assay type in all cases: cell-based
[1] = target: T1, Heat sensitive channel TRPV3 (Rattus norvegicus) (UniProt Q4QYD9); experiment: Activation of rat TRPV3 overexpressed in HEK293 cells assessed as increase in 2-aminoethoxydiphenyl borate-induced intracellular calcium concentration by Fluo-4AM dye-based spectrofluorometry relative to ionomycin
T1 sequence (whole entry): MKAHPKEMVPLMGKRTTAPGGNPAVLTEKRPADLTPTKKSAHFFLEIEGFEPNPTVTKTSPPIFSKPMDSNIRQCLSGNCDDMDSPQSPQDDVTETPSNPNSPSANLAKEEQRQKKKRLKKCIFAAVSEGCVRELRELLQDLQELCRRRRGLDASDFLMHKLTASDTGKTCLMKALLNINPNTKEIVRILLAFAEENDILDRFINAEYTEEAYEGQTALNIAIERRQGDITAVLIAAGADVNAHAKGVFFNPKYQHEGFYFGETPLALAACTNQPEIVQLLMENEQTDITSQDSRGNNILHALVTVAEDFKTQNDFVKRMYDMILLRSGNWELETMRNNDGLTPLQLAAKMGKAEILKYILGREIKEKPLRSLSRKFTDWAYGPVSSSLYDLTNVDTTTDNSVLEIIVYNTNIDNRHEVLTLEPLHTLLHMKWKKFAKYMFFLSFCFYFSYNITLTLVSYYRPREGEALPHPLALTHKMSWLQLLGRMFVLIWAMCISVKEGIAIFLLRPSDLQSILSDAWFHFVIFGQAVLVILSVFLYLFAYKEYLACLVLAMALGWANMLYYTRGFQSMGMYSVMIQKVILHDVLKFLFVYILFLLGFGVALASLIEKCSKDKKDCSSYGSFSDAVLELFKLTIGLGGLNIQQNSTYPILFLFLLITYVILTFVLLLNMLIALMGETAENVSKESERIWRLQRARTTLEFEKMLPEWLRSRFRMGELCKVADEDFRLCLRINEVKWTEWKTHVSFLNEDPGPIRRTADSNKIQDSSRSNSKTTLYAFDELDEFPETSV
Summary of the method: (§1)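 Stable rat TRPV3 HEK293 cells in MEM with 10% FBS, 37 °C, 5% CO2. Pre-sensitized with 2-APB (100 μM). Loaded 1 h at room temperature with Fluo-4 AM (4 μM), washed, held in Tyrode's buffer pH 7.4 in a stirred cuvette. Untransfected HEK293 baseline subtracted. EC50 taken from sigmoidal variable-slope fit. Efficacy expressed relative to 4 μM ionomycin. At least triplicate.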

[2] = target: T2, Heat sensitive channel TRPV3 (Rattus norvegicus, UniProt Q4QYD9); experiment: Activation of rat TRPV3 overexpressed in HEK293 cells assessed as increase in 2-aminoethoxydiphenyl borate-induced intracellular calcium concentration by Fluo-4AM dye-based spectrofluorometry; summary of the method: as §1
T2 sequence (Q4QYD9 whole entry): T1 sequence (whole entry)

[3] = target: T2, Heat sensitive channel TRPV3; experiment: Antagonist activity at rat TRPV3 overexpressed in HEK293 cells assessed as inhibition of thymol-induced increase in intracellular Ca2+ levels preincubated for 5 mins prior to thymol-stimulation by Fluo-4AM dye-based spectrofluorometry
Summary of the method: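 Compounds added 5 min before thymol (100 μM). Thymol-alone response taken as 100%. IC50 of inhibition of the [Ca2+]i rise taken from sigmoidal variable-slope fit. At least triplicate. ANOVA with Bonferroni.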

[4] = Inhibition of TNFalpha-induced NFkappaB activation in mouse NIH-3T3 cells expressing NFkappaB (unknown origin) preincubated for 15 mins followed by TNFalpha addition measured after 6 hrs by luciferase reporter gene assay; settings: NIH3T3
[5] = target: T3, Transient receptor potential cation channel subfamily V member 3 (Mus musculus, UniProt Q8K424); experiment: Agonist activity at mouse YFP-tagged TRPV3 expressed in HEK293 cells assessed as increase in calcium influx by Fluo-2-AM dye based microscopic analysis
T3 sequence (Q8K424 whole entry): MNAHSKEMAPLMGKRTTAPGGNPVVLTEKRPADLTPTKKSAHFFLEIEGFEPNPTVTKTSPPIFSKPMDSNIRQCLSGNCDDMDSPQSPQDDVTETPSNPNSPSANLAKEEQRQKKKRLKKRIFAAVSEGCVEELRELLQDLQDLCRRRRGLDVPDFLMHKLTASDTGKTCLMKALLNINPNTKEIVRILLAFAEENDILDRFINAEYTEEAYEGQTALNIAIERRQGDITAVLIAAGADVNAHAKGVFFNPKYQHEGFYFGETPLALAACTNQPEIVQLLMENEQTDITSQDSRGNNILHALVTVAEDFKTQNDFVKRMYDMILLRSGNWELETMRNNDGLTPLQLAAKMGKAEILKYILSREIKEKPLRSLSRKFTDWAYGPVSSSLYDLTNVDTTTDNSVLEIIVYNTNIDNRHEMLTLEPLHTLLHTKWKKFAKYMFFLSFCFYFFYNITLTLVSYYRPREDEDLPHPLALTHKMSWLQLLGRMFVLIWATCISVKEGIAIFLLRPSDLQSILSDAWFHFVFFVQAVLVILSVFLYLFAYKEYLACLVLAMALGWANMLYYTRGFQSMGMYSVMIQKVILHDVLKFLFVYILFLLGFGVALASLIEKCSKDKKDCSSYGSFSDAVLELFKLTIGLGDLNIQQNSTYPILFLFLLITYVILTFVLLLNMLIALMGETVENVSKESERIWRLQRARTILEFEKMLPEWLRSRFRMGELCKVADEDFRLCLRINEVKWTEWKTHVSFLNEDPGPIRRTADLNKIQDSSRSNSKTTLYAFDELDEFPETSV

Row | Structure (SMILES) | Emax [1] | EC50 [2] | IC50 [3] | IC50 [4] | EC50 [5]
1 | C/C1=C\C[C@]2(C(C)C)CC[C@@](C)(O2)[C@@H](OC(=O)Cc2ccccc2)CC/C(C)=C/CC1 | 25.6% | 1.2 µM | 21.7 µM | 22.4 µM | –
2 | C/C1=C\CC/C(C)=C/C[C@](O)(C(C)C)CC/C(C)=C/CC1 | 62.4% | 0.17 µM | 0.15 µM | > 50 µM | –
3 | C/C1=C\C[C@]2(C(C)C)CC[C@@](C)(O2)[C@H](O)CC/C(C)=C/CC1 | 38% | 7.3 µM | 12.3 µM | > 50 µM | –
4 | C/C1=C\C[C@]2(C(C)C)CC[C@@](C)(O2)C(=O)CC/C(C)=C/CC1 | – | – | – | > 50 µM | –
5 | CC1=C2CC/C(C)=C/CC[C@]3(C)O[C@@H]3CC/C(C)=C/[C@@H]2OC1 | – | – | – | > 50 µM | –
6 | Cc1ccc(C(C)C)c(O)c1 [THYMOL] | 49.4% | 29 µM | – | – | –
7 | CC1=C2CC/C(C)=C/CC[C@]3(C)O[C@@H]3CC/C(C)=C/[C@@H]2OC1=O | 21.3% | 30.1 µM | > 100 µM | > 50 µM | –
8 | CC(=O)O[C@H]1CC/C(C)=C/CC[C@]2(C)O[C@@H]2C[C@]2(C(C)C)CC[C@@]1(C)O2 | 57.7% | 8.8 µM | 13.2 µM | > 50 µM | –
9 | CC(=O)O[C@H]1CC/C(C)=C/CC/C(C)=C/C[C@]2(C(C)C)CC[C@@]1(C)O2 | 43.4% | 1.4 µM | 2.2 µM | > 50 µM | 16 µM
10 | C/C1=C\CC[C@]2(C)O[C@@H]2C[C@]2(C(C)C)CC[C@@](C)(O2)[C@@H](O)CC1 | 27.2% | 25.4 µM | > 100 µM | > 50 µM | –
11 | CC(=O)O[C@H]1CC[C@@]2(C)O[C@H]2CC/C(C)=C/C[C@]2(C(C)C)CC[C@@]1(C)O2 | 31.6% | 8.6 µM | 21.1 µM | > 50 µM | –
12 | C/C1=C\C[C@]2(C(C)C)CC[C@@](C)(O2)[C@@H](OC(=O)/C=C/c2ccccc2)CC/C(C)=C/CC1 | – | – | – | > 50 µM | –
13 | CCCCCCCCC(=O)O[C@H]1CC/C(C)=C/CC/C(C)=C/C[C@]2(C(C)C)CC[C@@]1(C)O2 | – | – | – | 35.5 µM | –
14 | C/C1=C\C[C@]2(C(C)C)CC[C@@](C)(O2)[C@@H](O)CC/C(C)=C/CC1 [INCENSOLE] | 65.1% | 2.1 µM | 2.1 µM | > 50 µM | –
15 | NC(=O)c1sc(-c2ccsc2)cc1N | – | – | – | 7.9 µM | –
16 | C/C1=C\C[C@]2(C(C)C)CC[C@@](C)(O2)[C@@H](OC(=O)c2ccccc2)CC/C(C)=C/CC1 | – | – | – | > 50 µM | –
